Test results taken from publication PMC5696082 (Analytical biochemistry, 2017).

Assays:
FAAH = target: T1, FAAH (Homo sapiens, UniProt O00519); test: Specific activity of FAAH towards substrates; assay type: biochemical
T1 sequence (O00519 1-579): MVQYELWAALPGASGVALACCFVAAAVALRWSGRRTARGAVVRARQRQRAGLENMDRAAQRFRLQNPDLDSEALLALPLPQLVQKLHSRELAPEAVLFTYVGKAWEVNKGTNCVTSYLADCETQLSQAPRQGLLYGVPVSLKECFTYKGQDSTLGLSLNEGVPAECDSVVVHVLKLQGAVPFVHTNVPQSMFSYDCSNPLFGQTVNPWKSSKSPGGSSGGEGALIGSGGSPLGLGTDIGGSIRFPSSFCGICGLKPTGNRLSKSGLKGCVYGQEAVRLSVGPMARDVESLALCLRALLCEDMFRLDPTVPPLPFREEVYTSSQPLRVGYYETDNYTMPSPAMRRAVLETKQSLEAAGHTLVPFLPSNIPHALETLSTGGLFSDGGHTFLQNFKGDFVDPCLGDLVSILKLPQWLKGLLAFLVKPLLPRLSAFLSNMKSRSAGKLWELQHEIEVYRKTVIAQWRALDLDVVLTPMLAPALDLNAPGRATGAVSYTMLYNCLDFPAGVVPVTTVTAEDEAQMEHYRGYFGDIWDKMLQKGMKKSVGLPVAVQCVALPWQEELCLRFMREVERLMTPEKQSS
Summary of the method: (§1)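 Enzymes expressed in baculovirus-infected High Five cells: hCE1 CHAPS-solubilised from the 100,000 g pellet, then DEAE-purified; hCE2/hCE3 crude soluble fraction; FAAH crude insoluble fraction. Substrate added to 50 µM final in 100 mM sodium phosphate pH 8.0, 0.1 mg/mL BSA, 1% DMSO. Fluorescence read every 30 s for ≥10 min at 37°C. Rates corrected for estimated purity: hCE1 25%, hCE2 4%, hCE3 3.5% (3% in footnotes), FAAH 6.9%. Triplicates.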

Lung S9 = test: Substrate hydrolysis by pooled tissue S9, lung; assay type: biochemical, human
Summary of the method: (§2)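 Commercial pooled human tissue S9 fraction added to substrate at 50 µM final in 100 mM sodium phosphate, pH 8.0, 0.1 mg/mL BSA. Fluorescence monitored every 30 s for at least 10 min at 37°C. Specific activity given as the mean of triplicates in one experiment, or mean ± standard deviation of 3 independent experiments run in triplicate.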

hCE1 [1] = target: T2, hCE1 (Homo sapiens, UniProt P23141); test: Specific activity of hCE1 towards substrates; assay type: biochemical
T2 sequence (P23141 18-567): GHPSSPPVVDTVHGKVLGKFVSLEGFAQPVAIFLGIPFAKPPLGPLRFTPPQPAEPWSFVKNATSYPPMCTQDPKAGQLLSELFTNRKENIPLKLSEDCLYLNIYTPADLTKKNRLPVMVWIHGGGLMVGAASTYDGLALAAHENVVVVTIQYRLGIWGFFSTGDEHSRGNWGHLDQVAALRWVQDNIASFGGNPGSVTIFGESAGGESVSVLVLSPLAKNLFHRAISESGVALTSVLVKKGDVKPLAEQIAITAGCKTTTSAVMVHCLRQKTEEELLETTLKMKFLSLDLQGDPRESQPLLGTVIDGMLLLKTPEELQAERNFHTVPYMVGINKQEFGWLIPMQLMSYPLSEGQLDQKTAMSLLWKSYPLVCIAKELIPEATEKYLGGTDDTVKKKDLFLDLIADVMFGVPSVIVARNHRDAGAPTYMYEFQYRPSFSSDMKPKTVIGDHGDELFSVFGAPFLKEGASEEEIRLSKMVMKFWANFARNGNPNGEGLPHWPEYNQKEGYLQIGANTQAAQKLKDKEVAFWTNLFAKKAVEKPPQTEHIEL
Summary of the method: as §1

hCE2 [2] = target: T3, hCE2 (Homo sapiens, UniProt O00748); test: Specific activity of hCE2 towards substrates; assay type: biochemical
T3 sequence (O00748 27-559): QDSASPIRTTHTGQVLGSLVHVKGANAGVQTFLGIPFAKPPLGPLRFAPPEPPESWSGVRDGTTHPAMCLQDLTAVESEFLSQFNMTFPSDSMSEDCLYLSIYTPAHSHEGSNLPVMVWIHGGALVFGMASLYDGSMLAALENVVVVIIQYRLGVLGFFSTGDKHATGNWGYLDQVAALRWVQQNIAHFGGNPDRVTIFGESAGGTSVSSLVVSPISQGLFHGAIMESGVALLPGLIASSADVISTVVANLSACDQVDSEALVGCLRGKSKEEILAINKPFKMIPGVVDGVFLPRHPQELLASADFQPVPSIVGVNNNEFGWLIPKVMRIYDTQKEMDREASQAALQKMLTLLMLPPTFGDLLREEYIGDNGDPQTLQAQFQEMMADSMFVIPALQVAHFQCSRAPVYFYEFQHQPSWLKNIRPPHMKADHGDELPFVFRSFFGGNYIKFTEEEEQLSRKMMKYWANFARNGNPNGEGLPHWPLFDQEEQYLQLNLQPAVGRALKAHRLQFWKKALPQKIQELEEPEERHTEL
Summary of the method: as §1

hCE2 [3] = target: T3, hCE2; test: Kinetic properties; assay type: biochemical
hCE3 = target: T4, hCE3 (Homo sapiens, UniProt Q6UWW8); test: Specific activity of hCE3 towards substrates; assay type: biochemical
T4 sequence (Q6UWW8 27-571): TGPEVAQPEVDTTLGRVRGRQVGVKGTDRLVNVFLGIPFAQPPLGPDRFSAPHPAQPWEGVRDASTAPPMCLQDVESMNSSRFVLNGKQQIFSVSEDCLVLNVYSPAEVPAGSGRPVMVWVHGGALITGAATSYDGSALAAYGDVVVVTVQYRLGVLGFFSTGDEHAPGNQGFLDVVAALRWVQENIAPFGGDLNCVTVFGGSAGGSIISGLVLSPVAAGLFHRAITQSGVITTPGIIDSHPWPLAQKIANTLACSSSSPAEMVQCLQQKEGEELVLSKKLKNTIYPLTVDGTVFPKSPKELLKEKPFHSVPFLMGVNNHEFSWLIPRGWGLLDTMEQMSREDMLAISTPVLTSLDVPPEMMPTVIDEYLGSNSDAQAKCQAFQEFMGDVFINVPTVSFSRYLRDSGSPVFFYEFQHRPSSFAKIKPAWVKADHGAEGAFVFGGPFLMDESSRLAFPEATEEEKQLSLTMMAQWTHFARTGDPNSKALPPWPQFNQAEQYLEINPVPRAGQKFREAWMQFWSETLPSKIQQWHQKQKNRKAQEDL
Summary of the method: as §1

Kidney S9 = test: Substrate hydrolysis by pooled tissue S9, kidney; assay type: biochemical, human
Summary of the method: as §2

hCE1 [4] = target: T2, hCE1; test: Kinetic properties; assay type: biochemical
[5] = Background hydrolysis of substrates in phosphate buffer; assay type: physicochemical

## CCCCC(C)CCC(=O)Nc1ccc(OC)nc1C (centres unmarked) [4-MOMMP, N-(6-methoxy-2-methylpyridin-3-yl)-4-methyloctanamide]
FAAH
  Selectivity of hCE1 over FAAH (turnover): 10 fold
Lung S9
  Hydrolysis Specific Activity: 0.20 ± 0.02 pmol/min/µg
hCE1 [1]
  Turnover by hCE1, times lower than CMNA: 10 times
hCE1 [1]; 13 other esterases / serine hydrolases
  Preference of hCE1 over the other esterases tested: ≥ 10 fold
hCE1 [1]; Table 6, hCE1
  Hydrolysis Specific Activity: 370 ± 27 pmol/min/µg
hCE2 [2]
  Selectivity of hCE1 turnover compared to hCE2: 40- to 50 fold
hCE2 [2]; Table 3, [S] = 50 µM, 37°C, pH 8, estimated 4% purity
  hCE2 Specific activity: 13 pmol/min/µg
hCE2 [2]; Table 6, hCE2
  Hydrolysis Specific Activity: 6.4 ± 0.7 pmol/min/µg
hCE2 [3]
  KM for hCE2, fold lower than that of hCE1: 3 fold
hCE3; Table 3, [S] = 50 µM, 37°C, pH 8, estimated 3% purity
  hCE3 Specific activity: <1 pmol/min/µg
hCE3; Table 6, hCE3
  Hydrolysis Specific Activity: 1.4 ± 0.4 pmol/min/µg
Kidney S9
  Hydrolysis Specific Activity: <0.05 pmol/min/µg
hCE1 [4]
  Catalytic efficiency of hCE1, fold lower than that of CMNA: approximately 16 fold
  Vmax with hCE1, fold lower than CMNA: 3 fold
  Vmax, fold higher with hCE1 than hCE2: 120 fold
[5]; phosphate buffer
  Background hydrolysis, fold lower than CMNA: 200 fold
[5]; phosphate buffer 100 mM, pH 8, 0.1 mg/mL BSA
  Rate of background hydrolysis: 0.1 pmol/min
